For eight compounds, Activity results are on record in ChEMBL document CHEMBL1157098, “AMP-activated protein kinase (AMPK) activation by benzofurans and coumestans isolated from Erythrina abyssinica” (J Nat Prod, 2010).

Common to all, as to type: cell-based
Experiment [1] concerns the target 5'-AMP-activated protein kinase catalytic subunit alpha-1 (Mus musculus) (UniProt Q5EG47). The experiment in a line: Activation of AMPKalpha in differentiated mouse C2C12 cells assessed as phosphorylated-AMPK level at 10 uM after 30 mins by Western blot analysis relative to control. The method, boiled down: (§1)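 C2C12 myoblasts seeded at 10^5 cells/well and differentiated at confluence in DMEM with 5% horse serum, medium changed every 48 h until myotubes formed. Myotubes exposed to compounds for 30 min, lysed in EBC buffer (50 mM Tris-HCl pH 7.6, 120 mM NaCl, 1 mM EDTA, 0.5% NP-40, 50 mM NaF). About 30 µg protein immunoblotted for phospho-AMPKα Thr172, phospho-ACC Ser79, total AMPK, β-actin.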
(In western blotting, separated proteins are transferred to a membrane and probed.)

The target is the same in experiment [2]. The experiment in a line: Activation of AMPKalpha in differentiated mouse C2C12 cells assessed as phosphorylated-ACC level at 10 uM after 30 mins by Western blot analysis relative to control. The essentials: as §1
Experiment [3] has the same target. The experiment in a line: Activation of AMPKalpha in differentiated mouse C2C12 cells assessed as change in AMPK level at 10 uM after 30 mins by Western blot analysis relative to control. The method, boiled down:
as §1

Calls of active or inactive are those of the source. The calls are words filed in the database; no cut-off is given here.

Sequence of 5'-AMP-activated protein kinase catalytic subunit alpha-1 (Mus musculus) (Q5EG47 whole entry): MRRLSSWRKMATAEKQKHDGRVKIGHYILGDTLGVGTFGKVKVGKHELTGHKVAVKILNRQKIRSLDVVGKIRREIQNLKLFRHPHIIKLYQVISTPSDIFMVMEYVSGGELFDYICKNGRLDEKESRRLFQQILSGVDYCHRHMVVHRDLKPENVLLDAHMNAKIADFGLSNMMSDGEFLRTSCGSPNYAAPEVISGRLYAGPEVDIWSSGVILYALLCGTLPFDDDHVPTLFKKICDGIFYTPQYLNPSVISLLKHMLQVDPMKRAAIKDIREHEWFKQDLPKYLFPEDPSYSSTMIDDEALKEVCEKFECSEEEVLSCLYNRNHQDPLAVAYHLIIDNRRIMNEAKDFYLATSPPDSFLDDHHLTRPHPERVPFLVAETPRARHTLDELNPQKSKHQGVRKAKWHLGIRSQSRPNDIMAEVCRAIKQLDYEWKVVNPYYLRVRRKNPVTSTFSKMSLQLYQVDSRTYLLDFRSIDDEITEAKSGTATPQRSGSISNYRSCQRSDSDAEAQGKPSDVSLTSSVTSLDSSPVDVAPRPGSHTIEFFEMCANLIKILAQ

Consider `COc1ccc2c(C=O)c(-c3ccc(O)cc3O)oc2c1CC=C(C)C`, for which the outcome in experiment [1] and in experiment [2] was Active. Moreover, the outcome in experiment [3] was inactive.
Consider `CC(C)=CCc1c(O)ccc2c1oc1c3ccc(O)cc3oc(=O)c21`, for which the outcome in experiment [1] and in experiment [2] was Active. Besides, the result in experiment [3] was inactive.
As for `CC(C)=CCc1cc(-c2oc3c(CC=C(C)C)c(O)ccc3c2C=O)c(O)cc1O`, the result in experiment [1], in experiment [2] and in experiment [3] was inactive.
With `COc1ccc2c(oc3c4ccc(O)cc4oc(=O)c23)c1CC=C(C)C`, the result in experiment [1] and in experiment [2] was Active. Also, in experiment [3], the result was inactive.
In the case of `COc1cc(C2(C=O)COc3cc(O)ccc32)c(OC)cc1O` (stereo not drawn), the outcome in experiment [1], in experiment [2] and in experiment [3] was inactive.
For the compound `CC(C)=CCc1cc2c(cc1O)oc(=O)c1c3ccc(O)c(CC=C(C)C)c3oc21`, the result in experiment [1] and in experiment [2] was Active. The outcome in experiment [3] was inactive.
Turning to `CC(C)=CCc1cc(-c2oc3c(CC=C(C)C)c(O)ccc3c2C(=O)O)c(O)cc1O`, the outcome in experiment [2] was Active. In addition, the outcome in experiment [3] was inactive.
For `COc1cc([C@@H]2COc3cc(O)ccc32)c(OC)cc1O`, the outcome in experiment [1], in experiment [2] and in experiment [3] was inactive.
